Source: ChEMBL document CHEMBL3227950, “Ames test of 1-(X-phenyl)-3,3-dialkyltriazenes. A quantitative structure-activity study” (J Med Chem, 1979)

Test system: Salmonella typhimurium
Experiment: Mutagenicity in Salmonella typhimurium strain TA92 assessed as number of bacterial revertants after 2 days by Ames test in presence of rat liver S9 fraction
Assay type: toxicity, organism-based
Conditions: salmonella enterica subsp. enterica serovar typhimurium, s9, 48 h
How it was run: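 S. typhimurium TA92 (hisG46, pKM101) grown 12-16 h at 37 °C in nutrient broth (~10⁹ cells/mL). S-9 from livers of Aroclor 1254-induced female Sprague-Dawley rats (500 mg/kg ip, 5 days before sacrifice). Compound in Me₂SO, bacteria and S-9 mix preincubated 20 min at 30 °C, then plated in histidine/biotin top agar and incubated 2 days at 37 °C. Revertants were hand counted, with spontaneous control revertants subtracted. Triplicates were run. The end point was 30 revertants/10⁸ bacteria, interpolated to give log 1/C.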

SMILES: CCCCN(C)/N=N/c1ccc(C(N)=O)cc1
- log(1/C): 5.41

SMILES: CN(C)/N=N/c1ccccc1
- log(1/C): 5.32

SMILES: CN(C)/N=N/c1ccc(S(N)(=O)=O)cc1
- log(1/C): 3.49

SMILES: CN(C)/N=N/c1ccc(C(F)(F)F)cc1
- log(1/C): 5.99

SMILES: CN(C)/N=N/c1cccc(C(N)=O)c1
- log(1/C): 3.51

SMILES: CC(=O)Nc1ccc(/N=N/N(C)C)cc1
- log(1/C): 5.83

SMILES: CN(C)/N=N/c1cc(C#N)cc(C#N)c1
- log(1/C): 3.46

SMILES: C=CCN(C)/N=N/c1ccc(C(N)=O)cc1
- log(1/C): 4.16

SMILES: CN(C)/N=N/c1cccc(NC(N)=O)c1
- log(1/C): 4.19

SMILES: CN(C)/N=N/c1ccc(C#N)cc1
- log(1/C): 4.43

SMILES: CN(C)/N=N/c1ccc(NC(N)=O)cc1
- log(1/C): 5.59

SMILES: Cc1cccc(/N=N/N(C)C)c1
- log(1/C): 6.44

SMILES: Cc1ccc(/N=N/N(C)C)cc1
- log(1/C): 7

SMILES: CN(C)/N=N/c1ccc(-c2ccccc2)cc1
- log(1/C): 7.67

SMILES: CN(/N=N/c1ccc(C(N)=O)cc1)C(C)(C)C
- log(1/C): 3.83

SMILES: CN(C)/N=N/c1ccc(C(N)=O)cc1
- log(1/C): 4.04

SMILES: CC(=O)c1ccc(/N=N/N(C)C)cc1
- log(1/C): 4.47

SMILES: CN(C)/N=N/c1ccc(Cl)cc1
- log(1/C): 6.48

SMILES: COc1cc2c(c3oc(=O)c4c(c13)CCC4=O)[C@@H]1C=CO[C@@H]1O2 [AFLATOXIN]
- log(1/C): 9.48

SMILES: CN(C)/N=N/c1[nH]cnc1C(N)=O [DACARBAZINE]
- log(1/C): 3
